Measurements taken from ChEMBL document CHEMBL3045650, “Design, synthesis, and 3D-QSAR analysis of novel 1,3,4-oxadiazol-2(3H)-ones as protoporphyrinogen oxidase inhibitors” (J Agric Food Chem, 2010).

How the values were obtained:
Amaranthus retroflexus [1] = assay: Post-emergence herbicidal activity against Amaranthus retroflexus assessed as growth inhibition at emulsified concentrate of 75 g/ai ha after 15 days by greenhouse test; format: functional
How it was run: (§1)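 Compounds were made up as 100 g/L emulsifiable concentrates in DMF with Tween-80, then diluted in water. About 20 seeds were sown 1-3 cm deep in pots and grown in a greenhouse at 15-30 °C and 50% relative humidity. Sprays were applied postemergence at the two-leaf stage. Untreated and DMF + Tween-80 solvent controls were included. Injury was scored visually 15 days after treatment, with three replicates per treatment.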

Amaranthus retroflexus [2] = assay: Post-emergence herbicidal activity against Amaranthus retroflexus assessed as growth inhibition at emulsified concentrate of 150 g/ai ha after 15 days by greenhouse test; format: functional
How it was run: (§2)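 About 20 seeds sown 1–3 cm deep, grown at 15–30 °C and 50% RH. Dicot seedlings sprayed postemergence at the two-leaf stage with a 100 g/L emulsifiable concentrate (DMF/Tween-80) diluted in water, 150 g ai/ha. Untreated and solvent controls included. Visual rating at 15 days, three replicates.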

Cyperus iria [3] = assay: Post-emergence herbicidal activity against Cyperus iria assessed as growth inhibition at emulsified concentrate of 75 g/ai ha after 15 days by greenhouse test; format: functional
Polygonum humifusum [4] = assay: Post-emergence herbicidal activity against Polygonum humifusum assessed as growth inhibition at emulsified concentrate of 37.5 g/ai ha after 15 days by greenhouse test; format: functional
Abutilon theophrasti [5] = assay: Post-emergence herbicidal activity against Abutilon theophrasti (velvetleaf) assessed as growth inhibition at emulsified concentrate of 75 g/ai ha after 15 days by greenhouse test; format: functional
Eclipta prostrata [6] = assay: Post-emergence herbicidal activity against Eclipta prostrata assessed as growth inhibition at emulsified concentrate of 150 g/ai ha after 15 days by greenhouse test; format: functional; how it was run: as §2
Poa annua = assay: Post-emergence herbicidal activity against Poa annua assessed as growth inhibition at emulsified concentrate of 150 g/ai ha after 15 days by greenhouse test; format: functional
How it was run: (§3)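 About 20 seeds sown 1–3 cm deep, grown at 15–30 °C and 50% RH. Monocot seedlings sprayed postemergence at the one-leaf stage with a 100 g/L emulsifiable concentrate (DMF/Tween-80) diluted in water, 150 g ai/ha. Untreated and solvent controls included. Visual rating at 15 days, three replicates.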

Brassica juncea [7] = assay: Post-emergence herbicidal activity against Brassica juncea assessed as growth inhibition at emulsified concentrate of 150 g/ai ha after 15 days by greenhouse test; format: functional; how it was run: as §2
Brassica juncea [8] = assay: Post-emergence herbicidal activity against Brassica juncea assessed as growth inhibition at emulsified concentrate of 75 g/ai ha after 15 days by greenhouse test; format: functional; how it was run: as §1
Abutilon theophrasti [9] = assay: Post-emergence herbicidal activity against Abutilon theophrasti (velvetleaf) assessed as growth inhibition at emulsified concentrate of 150 g/ai ha after 15 days by greenhouse test; format: functional
Cyperus iria [10] = assay: Post-emergence herbicidal activity against Cyperus iria assessed as growth inhibition at emulsified concentrate of 37.5 g/ai ha after 15 days by greenhouse test; format: functional
Rumex acetosa [11] = assay: Post-emergence herbicidal activity against Rumex acetosa assessed as growth inhibition at emulsified concentrate of 75 g/ai ha after 15 days by greenhouse test; format: functional
Polygonum humifusum [12] = assay: Post-emergence herbicidal activity against Polygonum humifusum assessed as growth inhibition at emulsified concentrate of 75 g/ai ha after 15 days by greenhouse test; format: functional
Digitaria sanguinalis = assay: Post-emergence herbicidal activity against Digitaria sanguinalis (hairy crabgrass) assessed as growth inhibition at emulsified concentrate of 150 g/ai ha after 15 days by greenhouse test; format: functional; how it was run: as §3
Eclipta prostrata [13] = assay: Post-emergence herbicidal activity against Eclipta prostrata assessed as growth inhibition at emulsified concentrate of 37.5 g/ai ha after 15 days by greenhouse test; format: functional; how it was run: as §1
Echinochloa crus-galli = assay: Post-emergence herbicidal activity against Echinochloa crus-galli (barnyard grass) assessed as growth inhibition at emulsified concentrate of 150 g/ai ha after 15 days by greenhouse test; format: functional; how it was run: as §3
Rumex acetosa [14] = assay: Post-emergence herbicidal activity against Rumex acetosa assessed as growth inhibition at emulsified concentrate of 150 g/ai ha after 15 days by greenhouse test; format: functional
Polygonum humifusum [15] = assay: Post-emergence herbicidal activity against Polygonum humifusum assessed as growth inhibition at emulsified concentrate of 150 g/ai ha after 15 days by greenhouse test; format: functional
Cyperus iria [16] = assay: Post-emergence herbicidal activity against Cyperus iria assessed as growth inhibition at emulsified concentrate of 150 g/ai ha after 15 days by greenhouse test; format: functional
Rumex acetosa [17] = assay: Post-emergence herbicidal activity against Rumex acetosa assessed as growth inhibition at emulsified concentrate of 37.5 g/ai ha after 15 days by greenhouse test; format: functional
[18] = molecular target: T1, Protoporphyrinogen oxidase (Homo sapiens, UniProt P50336); assay: Inhibition of Homo sapiens (human) recombinant protoporphyrinogen oxidase expressed in Escherichia coli JM109 assessed as oxidation of protoporphyrinogen IX substrate by fluorescence assay
T1 sequence (P50336 whole entry): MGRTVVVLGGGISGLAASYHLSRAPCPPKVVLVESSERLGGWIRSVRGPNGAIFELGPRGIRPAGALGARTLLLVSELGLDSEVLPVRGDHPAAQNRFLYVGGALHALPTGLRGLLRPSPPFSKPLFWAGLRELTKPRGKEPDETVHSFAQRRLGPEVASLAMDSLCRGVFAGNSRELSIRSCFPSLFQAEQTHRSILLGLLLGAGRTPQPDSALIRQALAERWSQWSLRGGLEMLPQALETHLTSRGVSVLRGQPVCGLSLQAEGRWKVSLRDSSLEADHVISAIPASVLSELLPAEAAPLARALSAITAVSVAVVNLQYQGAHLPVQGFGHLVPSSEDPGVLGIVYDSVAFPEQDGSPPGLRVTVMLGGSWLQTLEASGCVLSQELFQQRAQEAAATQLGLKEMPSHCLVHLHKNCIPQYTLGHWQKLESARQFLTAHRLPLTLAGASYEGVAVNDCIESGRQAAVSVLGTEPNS

Eclipta prostrata [19] = assay: Post-emergence herbicidal activity against Eclipta prostrata assessed as growth inhibition at emulsified concentrate of 75 g/ai ha after 15 days by greenhouse test; format: functional; how it was run: as §1
Amaranthus retroflexus [20] = assay: Post-emergence herbicidal activity against Amaranthus retroflexus assessed as growth inhibition at emulsified concentrate of 37.5 g/ai ha after 15 days by greenhouse test; format: functional; how it was run: as §1
Brassica juncea [21] = assay: Post-emergence herbicidal activity against Brassica juncea assessed as growth inhibition at emulsified concentrate of 37.5 g/ai ha after 15 days by greenhouse test; format: functional; how it was run: as §1
Abutilon theophrasti [22] = assay: Post-emergence herbicidal activity against Abutilon theophrasti (velvetleaf) assessed as growth inhibition at emulsified concentrate of 37.5 g/ai ha after 15 days by greenhouse test; format: functional

Row | SMILES | inhibition (INH) (Amaranthus retroflexus [1]) [%] | inhibition (INH) (Amaranthus retroflexus [2]) [%] | inhibition (INH) (Cyperus iria [3]) [%] | inhibition (INH) (Polygonum humifusum [4]) [%] | inhibition (INH) (Abutilon theophrasti [5]) [%] | inhibition (INH) (Eclipta prostrata [6]) [%] | inhibition (INH) (Poa annua) [%] | inhibition (INH) (Brassica juncea [7]) [%] | inhibition (INH) (Brassica juncea [8]) [%] | inhibition (INH) (Abutilon theophrasti [9]) [%] | inhibition (INH) (Cyperus iria [10]) [%] | inhibition (INH) (Rumex acetosa [11]) [%] | inhibition (INH) (Polygonum humifusum [12]) [%] | inhibition (INH) (Digitaria sanguinalis) [%] | inhibition (INH) (Eclipta prostrata [13]) [%] | inhibition (INH) (Echinochloa crus-galli) [%] | inhibition (INH) (Rumex acetosa [14]) [%] | inhibition (INH) (Polygonum humifusum [15]) [%] | inhibition (INH) (Cyperus iria [16]) [%] | inhibition (INH) (Rumex acetosa [17]) [%] | other results
1 | CCCOC(=O)CSc1nc2cc(-n3nc(C(C)(C)C)oc3=O)c(F)cc2s1 | 60 | 100 | 40 | 60 | 0 | 90 | 0 | 50 | 50 | 0 | 40 | 60 | 70 | 0 | 0 | 0 | 70 | 80 | 60 | 50 | Ki [18]: 700 nM; inhibition (INH) (Eclipta prostrata [19]): 40%; inhibition (INH) (Amaranthus retroflexus [20]): 0%; inhibition (INH) (Brassica juncea [21]): 50%; inhibition (INH) (Abutilon theophrasti [22]): 0%
2 | CCOC(=O)C(C)Sc1nc2cc(-n3nc(C(C)(C)C)oc3=O)c(F)cc2s1 (stereo not given) | 60 | 90 | 90 | 60 | 100 | 95 | 0 | 75 | 70 | 100 | 90 | 95 | 70 | 50 | 80 | 0 | 100 | 70 | 100 | 95 | Ki [18]: 1420 nM; inhibition (INH) (Eclipta prostrata [19]): 85%; inhibition (INH) (Amaranthus retroflexus [20]): 60%; inhibition (INH) (Brassica juncea [21]): 70%; inhibition (INH) (Abutilon theophrasti [22]): 80%
3 | CCOC(=O)CCCSc1nc2cc(-n3nc(C(C)(C)C)oc3=O)c(F)cc2s1 | 80 | 90 | 60 | 50 | 0 | 70 | 0 | 50 | 50 | 50 | 60 | 60 | 80 | 0 | 50 | 0 | 70 | 80 | 70 | 50 | Ki [18]: 700 nM; inhibition (INH) (Eclipta prostrata [19]): 60%; inhibition (INH) (Amaranthus retroflexus [20]): 60%; inhibition (INH) (Brassica juncea [21]): 50%; inhibition (INH) (Abutilon theophrasti [22]): 0%
4 | COC(=O)CSc1nc2cc(-n3nc(C(C)(C)C)oc3=O)c(Br)cc2s1 | 60 | 80 | 40 | 60 | 0 | 0 | 0 | 0 | 0 | 0 | 40 | 50 | 70 | 0 | 0 | 0 | 60 | 70 | 50 | 40 | Ki [18]: 7460 nM; inhibition (INH) (Eclipta prostrata [19]): 0%; inhibition (INH) (Amaranthus retroflexus [20]): 50%; inhibition (INH) (Brassica juncea [21]): 0%; inhibition (INH) (Abutilon theophrasti [22]): 0%
5 | CCOC(=O)CCSc1nc2cc(-n3nc(C(C)(C)C)oc3=O)c(Cl)cc2s1 | 60 | 80 | 50 | 70 | 0 | 60 | 0 | 70 | 60 | 0 | 40 | 70 | 70 | 0 | 50 | 0 | 70 | 70 | 60 | 60 | Ki [18]: 250 nM; inhibition (INH) (Eclipta prostrata [19]): 60%; inhibition (INH) (Amaranthus retroflexus [20]): 50%; inhibition (INH) (Brassica juncea [21]): 60%; inhibition (INH) (Abutilon theophrasti [22]): 0%
6 | CCOC(=O)C(C)Sc1nc2cc(-n3nc(C(C)(C)C)oc3=O)c(Cl)cc2s1 (stereo not given) | 100 | 100 | 60 | 40 | 0 | 70 | 0 | 50 | 0 | 0 | 60 | 30 | 60 | 0 | 0 | 0 | 60 | 70 | 70 | 0 | Ki [18]: 1690 nM; inhibition (INH) (Eclipta prostrata [19]): 40%; inhibition (INH) (Amaranthus retroflexus [20]): 60%; inhibition (INH) (Brassica juncea [21]): 0%; inhibition (INH) (Abutilon theophrasti [22]): 0%
7 | CCOC(=O)CSc1nc2cc(-n3nc(C(C)(C)C)oc3=O)c(F)cc2s1 | 50 | 90 | 70 | 70 | 0 | 50 | 0 | 50 | 50 | 0 | 60 | 50 | 70 | 0 | 0 | 0 | 70 | 80 | 70 | 50 | Ki [18]: 1580 nM; inhibition (INH) (Eclipta prostrata [19]): 0%; inhibition (INH) (Amaranthus retroflexus [20]): 50%; inhibition (INH) (Brassica juncea [21]): 0%; inhibition (INH) (Abutilon theophrasti [22]): 0%
